Values belong to the compound of their own block, whether it stands above or below them.
Columns and labels:
[1] = test system: melanocyte-stimulating hormone receptor (Rana pipiens); test: Inhibition of 1 nM alpha melanocortin stimulating hormone from frog skin; No activity up to 10^-5 M.
[2] = test system: melanocyte-stimulating hormone receptor (Rana pipiens); test: Maximum agonist response for frog skin melanocortin 1 receptor (MC1R); No activity up to 10^-5M
Melanocortin receptor 3 [3] = molecular target: T1, Melanocortin receptor 3 (Rattus norvegicus, UniProt P32244); test: Maximal agonist response at rat melanocortin 3 receptor (MC3R); format: functional
T1 sequence (P32244 whole entry): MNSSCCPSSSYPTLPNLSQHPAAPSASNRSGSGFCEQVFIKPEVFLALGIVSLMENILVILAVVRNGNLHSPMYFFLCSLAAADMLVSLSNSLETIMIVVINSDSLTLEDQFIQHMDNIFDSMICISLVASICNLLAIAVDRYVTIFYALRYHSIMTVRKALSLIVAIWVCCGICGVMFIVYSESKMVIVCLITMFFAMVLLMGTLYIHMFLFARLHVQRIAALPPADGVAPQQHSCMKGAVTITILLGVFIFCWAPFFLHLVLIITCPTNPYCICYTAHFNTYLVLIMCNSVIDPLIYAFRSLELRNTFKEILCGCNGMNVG
Summary of the method: (§1)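 Cells stably expressing wild-type mouse (MC3R: rat) melanocortin receptor, transfected with 4 μg CRE/β-galactosidase reporter; 5000–15 000 cells plated, incubated overnight. At 48 h post-transfection, stimulated 6 h in DMEM with 0.1 mg/mL BSA and 0.1 mM IBMX; forskolin 10^-4 M reference.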

Melanocortin receptor 4 [4] = molecular target: T2, Melanocortin receptor 4 (Mus musculus, UniProt P56450); test: Effective concentration for maximum agonist response towards mouse melanocortin 4 receptor; format: functional
T2 sequence (P56450 whole entry): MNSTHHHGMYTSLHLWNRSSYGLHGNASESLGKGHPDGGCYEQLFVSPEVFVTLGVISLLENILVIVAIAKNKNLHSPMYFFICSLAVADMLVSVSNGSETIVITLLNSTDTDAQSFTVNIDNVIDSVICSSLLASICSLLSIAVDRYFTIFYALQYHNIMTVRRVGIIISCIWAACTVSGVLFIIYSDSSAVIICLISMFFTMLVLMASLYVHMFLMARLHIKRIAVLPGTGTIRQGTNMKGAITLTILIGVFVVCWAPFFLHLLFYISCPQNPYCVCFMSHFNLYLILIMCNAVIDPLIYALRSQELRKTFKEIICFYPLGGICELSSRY
Summary of the method: as §1

Melanocortin receptor 5 [5] = molecular target: T3, Melanocortin receptor 5 (Mus musculus, UniProt P41149); test: Maximum agonist response for mouse melanocortin 5 receptor (MC5R); format: functional
T3 sequence (P41149 whole entry): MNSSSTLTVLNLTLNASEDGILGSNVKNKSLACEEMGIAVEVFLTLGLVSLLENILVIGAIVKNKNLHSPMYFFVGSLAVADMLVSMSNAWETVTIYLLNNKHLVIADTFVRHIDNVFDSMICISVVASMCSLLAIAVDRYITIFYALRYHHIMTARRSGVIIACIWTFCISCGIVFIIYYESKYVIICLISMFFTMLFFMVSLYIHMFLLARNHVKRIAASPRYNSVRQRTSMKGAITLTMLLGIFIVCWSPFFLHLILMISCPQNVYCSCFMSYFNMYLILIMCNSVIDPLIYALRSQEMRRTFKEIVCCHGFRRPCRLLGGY
Summary of the method: as §1

[6] = molecular target: T4, Melanocyte-stimulating hormone receptor (Mus musculus, UniProt Q01727); test: Maximal agonist response of mouse melanocortin 1 receptor (MC1R); format: functional
T4 sequence (Q01727 whole entry): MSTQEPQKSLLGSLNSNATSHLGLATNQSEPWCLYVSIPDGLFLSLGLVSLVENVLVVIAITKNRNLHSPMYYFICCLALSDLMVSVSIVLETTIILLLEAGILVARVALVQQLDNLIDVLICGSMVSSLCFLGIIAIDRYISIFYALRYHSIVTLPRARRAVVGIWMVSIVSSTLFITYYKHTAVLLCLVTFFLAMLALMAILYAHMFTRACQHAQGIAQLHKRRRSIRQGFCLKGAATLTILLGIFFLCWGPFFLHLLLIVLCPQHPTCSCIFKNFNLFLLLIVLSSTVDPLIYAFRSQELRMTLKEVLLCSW
Summary of the method: as §1

Melanocortin receptor 4 [7] = molecular target: T2, Melanocortin receptor 4; test: Effective concentration for maximum agonist response towards mouse melanocortin 4 receptor (MC4R); No activity up to 10^-5 M; format: functional
Summary of the method: as §1

Melanocortin receptor 5 [8] = molecular target: T3, Melanocortin receptor 5; test: Effective concentration for maximum agonist response towards mouse melanocortin 5 receptor (MC5R); No activity up to 10^-5 M; format: functional
Summary of the method: as §1

[9] = molecular target: T4, Melanocyte-stimulating hormone receptor; test: Effective concentration for maximum agonist response towards mouse melanocortin 1 receptor (MC1R); No activity up to 10^-5 M; format: functional
Summary of the method: as §1

Melanocortin receptor 3 [10] = molecular target: T1, Melanocortin receptor 3; test: Effective concentration for maximum agonist response towards rat melanocortin 3 receptor (MC3R); No activity up to 10e-5 M; format: functional
Summary of the method: as §1

[11] = test system: Melanocortin receptor 1 (Rana pipiens); test: Inhibition of 1 nM alpha melanocortin stimulating hormone (MSH) from frog skin; antagonist

EC50 [2]: Not Active
SMILES: C[C@@H](O)[C@H](NC(=O)[C@@H]1NC(=O)[C@H](Cc2c[nH]c3ccccc23)NC(=O)[C@H](CCCN=C(N)N)NC(=O)[C@H](Cc2c[nH]c3ccccc23)NC(=O)[C@H](Cc2ccccc2)NC(=O)[C@@H](NC(=O)[C@H](N)Cc2ccccc2)CSSC1(C)C)C(N)=O

EC50 (Melanocortin receptor 3 [3]): 75 nM
SMILES: C[C@@H](O)[C@H](NC(=O)[C@H]1CCSSC[C@H](NC(=O)[C@@H](N)Cc2ccccc2)C(=O)N[C@@H](Cc2cnc[nH]2)C(=O)N[C@H](Cc2ccccc2)C(=O)N[C@@H](CCCNC(=N)N)C(=O)N[C@H](Cc2c[nH]c3ccccc23)C(=O)N1)C(N)=O

EC50 (Melanocortin receptor 4 [4]): 0.2 nM
EC50 (Melanocortin receptor 5 [5]): 0.1 nM
EC50 [6]: 0.23 nM
EC50 (Melanocortin receptor 3 [3]): 0.23 nM
IC50 [1]: Not Active
SMILES: C[C@@H](O)[C@H](NC(=O)[C@H]1CSSC[C@H](NC(=O)[C@H](N)Cc2ccccc2)C(=O)N[C@H](Cc2cnc[nH]2)C(=O)N[C@H](Cc2ccccc2)C(=O)N[C@@H](CCCNC(=N)N)C(=O)N[C@H](Cc2c[nH]c3ccccc23)C(=O)N1)C(N)=O

IC50 [1]: Not Active
SMILES: C[C@@H](O)[C@H](NC(=O)[C@@H]1CSSC[C@H](NC(=O)[C@H](N)Cc2ccccc2)C(=O)N[C@@H](Cc2c[nH]cn2)C(=O)N[C@H](Cc2ccc(Cl)cc2)C(=O)N[C@@H](CCCN=C(N)N)C(=O)N[C@@H](Cc2c[nH]c3ccccc23)C(=O)N1)C(N)=O

IC50 [1]: Not Active
SMILES: C[C@@H](O)[C@H](NC(=O)[C@H]1NC(=O)[C@H](Cc2c[nH]c3ccccc23)NC(=O)[C@H](CCCN=C(N)N)NC(=O)[C@@H](Cc2ccccc2)NC(=O)[C@H](Cc2c[nH]cn2)NC(=O)[C@@H](NC(=O)[C@H](N)Cc2ccccc2)CSSC1(C)C)C(N)=O

EC50 [2]: Not Active
SMILES: C[C@@H](O)[C@H](NC(=O)[C@H]1NC(=O)[C@H]([C@@H](C)O)NC(=O)[C@H](CCCN=C(N)N)NC(=O)[C@@H](Cc2c[nH]c3ccccc23)NC(=O)[C@H](Cc2ccc(I)cc2)NC(=O)[C@@H](NC(=O)[C@H](N)Cc2ccccc2)CSSC1(C)C)C(N)=O

EC50 [2]: Not Active
IC50 [1]: Not Active
SMILES: C[C@@H](O)[C@H](NC(=O)[C@@H]1CSSC[C@@H](NC(=O)[C@H](N)Cc2ccccc2)C(=O)N[C@@H](Cc2c[nH]cn2)C(=O)N[C@@H](Cc2ccc3ccccc3c2)C(=O)N[C@@H](CCCN=C(N)N)C(=O)N[C@H](Cc2c[nH]c3ccccc23)C(=O)N1)C(N)=O

EC50 (Melanocortin receptor 4 [4]): 51 nM
EC50 (Melanocortin receptor 5 [5]): 2.2 nM
EC50 [6]: 5.1 nM
SMILES: C[C@@H](O)[C@H](NC(=O)[C@@H]1CCSSC[C@H](NC(=O)[C@H](N)Cc2ccccc2)C(=O)N[C@@H](Cc2cnc[nH]2)C(=O)N[C@H](Cc2ccccc2)C(=O)N[C@@H](CCCNC(=N)N)C(=O)N[C@@H](Cc2c[nH]c3ccccc23)C(=O)N1)C(N)=O

EC50 (Melanocortin receptor 3 [3]): 0.23 nM
SMILES: C[C@@H](O)[C@H](NC(=O)[C@H]1CCCCNC(=O)C[C@H](NC(=O)[C@@H](N)Cc2ccccc2)C(=O)N[C@@H](Cc2cnc[nH]2)C(=O)N[C@H](Cc2ccccc2)C(=O)N[C@@H](CCCNC(=N)N)C(=O)N[C@H](Cc2c[nH]c3ccccc23)C(=O)N1)C(N)=O

EC50 (Melanocortin receptor 4 [7]): Not Active
EC50 (Melanocortin receptor 5 [5]): 46 nM
EC50 [6]: 490 nM
EC50 (Melanocortin receptor 3 [3]): 59 nM
IC50 [11]: Antagonist
EC50 [2]: Not Active
SMILES: C[C@@H](O)[C@H](NC(=O)[C@H]1CSSC(C)(C)[C@H](NC(=O)[C@H](N)Cc2ccccc2)C(=O)N[C@@H](Cc2c[nH]cn2)C(=O)N[C@@H](Cc2ccccc2)C(=O)N[C@@H](CCCN)C(=O)N[C@H](Cc2c[nH]c3ccccc23)C(=O)N1)C(N)=O

Further lines, the compound ahead of its results:

SMILES: C[C@@H](O)[C@H](NC(=O)[C@H]1CSSC[C@H](NC(=O)[C@@H](N)Cc2ccccc2)C(=O)N[C@@H](Cc2c[nH]cn2)C(=O)N[C@H](Cc2ccccc2)C(=O)N[C@@H](CCCN=C(N)N)C(=O)N[C@H](Cc2c[nH]c3ccccc23)C(=O)N1)C(N)=O
IC50 [1]: Not Active

SMILES: C[C@@H](O)[C@H](NC(=O)[C@@H]1NC(=O)[C@@H](Cc2c[nH]c3ccccc23)NC(=O)[C@H](CCCNC(=N)N)NC(=O)[C@@H](Cc2ccccc2)NC(=O)[C@@H](Cc2cnc[nH]2)NC(=O)[C@@H](NC(=O)[C@H](N)Cc2ccccc2)CSSC1(C)C)C(N)=O
EC50 (Melanocortin receptor 3 [3]): 64 nM

SMILES: C[C@@H](O)[C@H](NC(=O)[C@@H]1CCCCNC(=O)C[C@H](NC(=O)[C@H](N)Cc2ccccc2)C(=O)N[C@@H](Cc2c[nH]cn2)C(=O)N[C@H](Cc2ccccc2)C(=O)N[C@@H](CCCN=C(N)N)C(=O)N[C@@H](Cc2c[nH]c3ccccc23)C(=O)N1)C(N)=O
IC50 [1]: Not Active

SMILES: C[C@@H](O)[C@H](NC(=O)[C@H]1NC(=O)[C@H](Cc2c[nH]c3ccccc23)NC(=O)[C@H](CCCN=C(N)N)NC(=O)[C@@H](Cc2c[nH]c3ccccc23)NC(=O)[C@H](Cc2ccc(O)cc2)NC(=O)[C@@H](NC(=O)[C@H](N)Cc2ccccc2)CSSC1(C)C)C(N)=O
EC50 [2]: Not Active

SMILES: C[C@@H](O)[C@H](NC(=O)[C@H]1NC(=O)[C@H](Cc2c[nH]c3ccccc23)NC(=O)[C@H](CCCN=C(N)N)NC(=O)[C@@H](Cc2c[nH]c3ccccc23)NC(=O)[C@H](Cc2ccccc2)NC(=O)[C@@H](NC(=O)[C@H](N)Cc2ccccc2)CSSC1(C)C)C(N)=O
EC50 [2]: Not Active

SMILES: C[C@H](O)[C@@H](NC(=O)[C@H]1CSSC[C@H](NC(=O)[C@H](N)Cc2ccccc2)C(=O)N[C@@H](Cc2cnc[nH]2)C(=O)N[C@@H](Cc2ccc(Cl)cc2)C(=O)N[C@@H](CCCNC(=N)N)C(=O)N[C@H](Cc2c[nH]c3ccccc23)C(=O)N1)C(N)=O
EC50 (Melanocortin receptor 4 [4]): 0.67 nM
EC50 (Melanocortin receptor 5 [5]): 0.11 nM
EC50 [6]: 0.37 nM
EC50 (Melanocortin receptor 3 [3]): 7.3 nM

SMILES: C[C@@H](O)[C@H](NC(=O)[C@@H]1CSSC[C@H](NC(=O)[C@H](N)Cc2ccccc2)C(=O)N[C@@H](Cc2c[nH]cn2)C(=O)N[C@@H](Cc2cccc3ccccc23)C(=O)N[C@@H](CCCN=C(N)N)C(=O)N[C@H](Cc2c[nH]c3ccccc23)C(=O)N1)C(N)=O
IC50 [1]: Not Active

SMILES: C[C@@H](O)[C@H](NC(=O)[C@H]1NC(=O)[C@H](CO)NC(=O)[C@H](CCCN=C(N)N)NC(=O)[C@@H](Cc2c[nH]c3ccccc23)NC(=O)[C@H](Cc2ccc(O)cc2)NC(=O)[C@@H](NC(=O)[C@H](N)Cc2ccccc2)CSSC1(C)C)C(N)=O
EC50 [2]: Not Active

SMILES: C[C@@H](O)[C@H](NC(=O)[C@@H]1CSSC[C@H](NC(=O)[C@H](N)Cc2ccccc2)C(=O)N[C@@H](Cc2c[nH]cn2)C(=O)N[C@@H](Cc2ccc(I)cc2)C(=O)N[C@@H](CCCN=C(N)N)C(=O)N[C@H](Cc2c[nH]c3ccccc23)C(=O)N1)C(N)=O
EC50 [2]: Not Active
IC50 [1]: Not Active

SMILES: C[C@@H](O)[C@H](NC(=O)[C@H]1NC(=O)[C@H]([C@@H](C)O)NC(=O)[C@H](CCCN=C(N)N)NC(=O)[C@@H](Cc2ccccc2)NC(=O)[C@H](Cc2ccccc2)NC(=O)[C@@H](NC(=O)[C@H](N)Cc2ccccc2)CSSC1(C)C)C(N)=O
EC50 [2]: Not Active
IC50 [1]: Not Active

SMILES: C[C@@H](O)[C@H](NC(=O)[C@@H]1CSSC[C@H](NC(=O)[C@H](N)Cc2ccccc2)C(=O)N[C@@H](Cc2c[nH]cn2)C(=O)N[C@@H](Cc2ccc(F)cc2)C(=O)N[C@@H](CCCN=C(N)N)C(=O)N[C@H](Cc2c[nH]c3ccccc23)C(=O)N1)C(N)=O
IC50 [1]: Not Active

SMILES: C[C@H](O)[C@@H](NC(=O)[C@H]1CSSC[C@H](NC(=O)[C@@H](N)Cc2ccccc2)C(=O)N[C@@H](Cc2c[nH]cn2)C(=O)N2Cc3ccccc3C[C@H]2C(=O)N[C@@H](CCCN=C(N)N)C(=O)N[C@H](Cc2c[nH]c3ccccc23)C(=O)N1)C(N)=O
EC50 (Melanocortin receptor 4 [7]): Not Active
EC50 (Melanocortin receptor 5 [8]): Not Active
EC50 [9]: Not Active
EC50 (Melanocortin receptor 3 [10]): Not Active
EC50 [2]: Not Active

SMILES: C[C@@H](O)[C@H](NC(=O)[C@H]1CSSC[C@H](NC(=O)[C@H](N)Cc2ccccc2)C(=O)N[C@@H](Cc2c[nH]cn2)C(=O)N[C@@H](Cc2ccccc2)C(=O)N[C@@H](CCCN=C(N)N)C(=O)N[C@H](Cc2c[nH]c3ccccc23)C(=O)N1)C(N)=O
EC50 (Melanocortin receptor 4 [4]): 1.4 nM
EC50 (Melanocortin receptor 5 [5]): 0.12 nM
EC50 [6]: 1.5 nM
EC50 (Melanocortin receptor 3 [3]): 3 nM
IC50 [1]: Not Active

SMILES: C[C@@H](O)[C@H](NC(=O)[C@@H]1CCSSC[C@H](NC(=O)[C@H](N)Cc2ccccc2)C(=O)N[C@@H](Cc2c[nH]cn2)C(=O)N[C@H](Cc2ccccc2)C(=O)N[C@@H](CCCN=C(N)N)C(=O)N[C@@H](Cc2c[nH]c3ccccc23)C(=O)N1)C(N)=O
IC50 [1]: Not Active

SMILES: C[C@@H](O)[C@H](NC(=O)[C@@H]1CCCCNC(=O)C[C@H](NC(=O)[C@H](N)Cc2ccccc2)C(=O)N[C@@H](Cc2cnc[nH]2)C(=O)N[C@H](Cc2ccccc2)C(=O)N[C@@H](CCCNC(=N)N)C(=O)N[C@@H](Cc2c[nH]c3ccccc23)C(=O)N1)C(N)=O
EC50 (Melanocortin receptor 4 [4]): 0.38 nM
EC50 (Melanocortin receptor 5 [5]): 0.074 nM
EC50 [6]: 0.047 nM

SMILES: C[C@@H](O)[C@H](NC(=O)[C@H]1NC(=O)[C@H](Cc2c[nH]c3ccccc23)NC(=O)[C@H](CCCNC(=N)N)NC(=O)[C@@H](Cc2ccccc2)NC(=O)[C@H](Cc2cnc[nH]2)NC(=O)[C@@H](NC(=O)[C@H](N)Cc2ccccc2)CSSC1(C)C)C(N)=O
EC50 (Melanocortin receptor 4 [4]): 20 nM
EC50 (Melanocortin receptor 5 [5]): 0.14 nM
EC50 [6]: 6.9 nM
